A selection: hits, their analogues and other compounds. The true share with any hit is near 1.6%.
HGIII-sPLA2 inh = human group III sPLA2 inhibitors, primary screen, biochemical, QFRET, BODIPY PC-A2 liposome substrate; QFRET BODIPY PC-A2 liposome hydrolysis, fluorescence; Group 3 secretory phospholipase A2 (Homo sapiens), Q9NZ20; hit rate 0.56% among 370,000; inhibition, % at 12.2 µM;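 active = inhibition above mean plus 3 SD of compounds lying within the high and low control bounds, cut at about 19% in these data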;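 note: 0% = median of test compound wells and 100% = no enzyme DMSO wells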
proCasp7 act = procaspase-7 activators, primary screen, counter-screen for procaspase-3 activator project, biochemical, absorbance, HTS, human; hit rate 0.093% among 330,000; Caspase-7 (Homo sapiens), P55210; activation, % at 8.5 µM; recombinant procaspase-7, Ac-DEVD-pNA absorbance 405 nm; D23A/D198A/D206A triple mutant, cannot self-cleave; scale: DMSO 0, 5 µM enzyme 100;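 active = percent activation above the screen-wide mean plus 3 SD, cut at about 25% in these data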
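System: Procaspase-7 triple mutant (PC-7 D3A); measure: % activation from two-timepoint absorbance difference, scaled to controls; times: 1 h compound preincubation, 2 h substrate cleavage, 25 °C; also added: Ac-DEVD-pNA substrate, 400 µM as added; measured by: Epi-absorbance of released pNA at 405 nm, two timepoints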
procasp3 activ = activators of human procaspase-3 D3A mutant, primary screen, biochemical, absorbance, PC-3 D3A mutant, single concentration. Caspase-3 (Homo sapiens), P42574. recombinant procaspase-3 D3A, Ac-DEVD-pNA absorbance 405 nm. activation, % at 8.5 µM. hit rate 0.11% among 330,000. AID 463141, 2010;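 active = activation above the mean of all tested compounds plus 3 SD, cut at about 21% in these data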;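 note: 0% = DMSO alone and 100% = DMSO wells spiked with extra 5 µM PC-3 D3A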
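Assay system: Autoprocessing-dead procaspase-3 D3A mutant enzyme; also added: Ac-DEVD-pNA; doses: one concentration, 8.5 µM nominal, 0.8% DMSO; times: 1 h compound preincubation, 2 h substrate hydrolysis at 25 °C; technique: 405 nm absorbance of p-nitroaniline, reads at 0 and 120 min; measure: % activation between DMSO and enzyme-spiked controls; repeats: single replicate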
PLCb3 inh = human PLC-beta3 inhibitors, primary screen, biochemical, fluorescence; 1-phosphatidylinositol 4,5-bisphosphate phosphodiesterase beta-3 (Homo sapiens), Q01970; Purified PLC-beta3, fluorogenic substrate; inhibition, % at 12.2 µM; hit rate 0.18% among 370,000; in the data active = inhibition above about 11%;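 note: 0% = median of compound wells on plate and 100% = full blocker control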
PLC-gamma1 inh = PLC-gamma1 enzyme inhibitors, primary screen, biochemical, fluorescence, purified enzyme | hit rate 0.84% among 370,000 | fluorogenic substrate | inhibition, % at 12.2 µM | 1-phosphatidylinositol 4,5-bisphosphate phosphodiesterase gamma-1 (Homo sapiens), P19174; in the data active = inhibition above about 9.5%
Target sequence (P19174 whole entry, looked up): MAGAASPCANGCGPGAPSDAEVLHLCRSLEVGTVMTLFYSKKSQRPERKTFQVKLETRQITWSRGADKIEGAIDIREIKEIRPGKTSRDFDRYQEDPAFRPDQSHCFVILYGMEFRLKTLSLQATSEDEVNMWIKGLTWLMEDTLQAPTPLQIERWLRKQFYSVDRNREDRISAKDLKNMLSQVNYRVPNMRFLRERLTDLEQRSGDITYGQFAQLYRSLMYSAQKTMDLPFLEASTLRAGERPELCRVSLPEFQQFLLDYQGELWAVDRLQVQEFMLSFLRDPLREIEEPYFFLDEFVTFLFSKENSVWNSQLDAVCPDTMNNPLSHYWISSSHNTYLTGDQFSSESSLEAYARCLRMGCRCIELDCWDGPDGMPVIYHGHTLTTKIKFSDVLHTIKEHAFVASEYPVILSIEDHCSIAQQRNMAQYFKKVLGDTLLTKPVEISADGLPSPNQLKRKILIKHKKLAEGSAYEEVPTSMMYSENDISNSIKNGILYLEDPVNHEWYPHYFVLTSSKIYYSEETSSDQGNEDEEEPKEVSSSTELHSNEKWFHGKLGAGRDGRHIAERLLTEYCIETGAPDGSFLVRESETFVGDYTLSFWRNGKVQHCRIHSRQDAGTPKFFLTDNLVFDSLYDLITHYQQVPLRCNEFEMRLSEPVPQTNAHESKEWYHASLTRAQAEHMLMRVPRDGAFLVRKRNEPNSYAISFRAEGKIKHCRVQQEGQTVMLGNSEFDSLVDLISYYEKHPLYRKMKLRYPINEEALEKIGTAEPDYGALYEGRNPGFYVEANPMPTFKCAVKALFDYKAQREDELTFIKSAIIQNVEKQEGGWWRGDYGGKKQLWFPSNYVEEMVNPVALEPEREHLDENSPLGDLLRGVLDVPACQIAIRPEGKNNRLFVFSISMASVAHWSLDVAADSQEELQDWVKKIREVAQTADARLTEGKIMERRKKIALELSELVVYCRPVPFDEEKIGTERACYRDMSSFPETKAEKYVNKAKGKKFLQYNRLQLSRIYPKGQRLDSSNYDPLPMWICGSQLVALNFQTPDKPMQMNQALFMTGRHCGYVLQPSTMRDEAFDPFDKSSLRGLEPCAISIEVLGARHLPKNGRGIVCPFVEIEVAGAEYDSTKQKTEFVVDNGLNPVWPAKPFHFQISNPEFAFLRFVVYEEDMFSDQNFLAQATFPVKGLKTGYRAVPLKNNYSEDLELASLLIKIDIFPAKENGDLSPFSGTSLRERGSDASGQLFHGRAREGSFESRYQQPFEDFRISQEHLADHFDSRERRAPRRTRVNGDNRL
sPLA2 confirm = human group III sPLA2 inhibitors, confirmation, biochemical, QFRET, triplicate | inhibition, % at 12.2 µM | recombinant hGIII-sPLA2, BODIPY PC-A2 QFRET fluorescence | hit rate 34% among 2,000 | AID 743280, 2014 | shares compounds with HGIII-sPLA2 inh;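 active = mean inhibition across triplicates above the hit cutoff set in the earlier primary screen, cut at about 19% in these data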;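 note: 0% = enzyme with DMSO and 100% = DMSO wells lacking enzyme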
535nm interf = 535nm fluorescence optical interference, confirmation, artefact control for HGIII-sPLA2 inhibitor project, biochemical, QFRET; BODIPY FL product fluorescence interference; inhibition, % at 12.2 µM; shares compounds with HGIII-sPLA2 inh; hit rate 8.5% among 2,000; AID 743282, 2014;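 active = average inhibition above the solvent-only control mean plus 3 SD, cut at about 6% in these data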;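 note: 0% = DMSO with substrate plus product and 100% = DMSO with substrate alone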
BODIPY interf DR = 535nm fluorescence optical interference, dose response, artefact control for HGIII-sPLA2 inhibitor project, biochemical, QFRET; shares compounds with HGIII-sPLA2 inh; BODIPY FL product fluorescence interference, cell-free; IC50, µM; 240 tested, under 10 active; AID 743455, 2014;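 active = IC50 at or below 10 µM; inactive = IC50 above 10 µM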
The depositor's hits bear a star; i = inactive; nt = not tested or not shown.

SMILES | HGIII-sPLA2 inh | proCasp7 act | procasp3 activ | PLCb3 inh | PLC-gamma1 inh | sPLA2 confirm | 535nm interf | others
CCOC(=O)c1sc(NC(=O)CC)nc1C | -2 | -17 | 3 | 5 | 3 | nt | nt
Cc1ccc(C(=O)NCCN2CCOCC2)cc1S(=O)(=O)N1CCCCC1 | 2 | nt | nt | -6 | -1 | nt | nt
CC(=O)Nc1ccc(NC(=O)C(Cc2ccccc2)NC(=O)C2CCC(C)CC2)cc1 (stereo unspecified) | 25* | -3 | -4 | -3 | 2 | 10 | -13
O=C1N/C(=N\N=C\c2cccs2)SC1Cc1cccc(Cl)c1Cl (stereo unspecified) | 20* | 1 | 7 | -2 | 0 | -11 | -3
CCOC(=O)c1cc(C#N)c(SCC(=O)c2cc(C#N)c(SC)nc2C)nc1C | 20* | 5 | -4 | -26 | -20 | -11 | -3
Cc1cccc(C(=O)NNC(=S)NC(=O)c2ccccc2)c1 | 23* | -11 | -7 | -10 | -1 | 36* | -5 | BODIPY interf DR=>122
CCCCn1c(SCc2nc(N)nc(N3CCCCC3)n2)nc2c1c(=O)n(C)c(=O)n2C | 21* | -1 | -6 | 0 | -1 | 4 | -32
N#Cc1ccc(C=NN2CCCCCC2)cc1 | 21* | nt | nt | 1 | 0 | 23* | 2
COc1ccc(-c2nc3c(-c4ccc(F)cc4)cnn3cc2C)cc1F | 6 | -1 | 3 | -8 | 2 | nt | nt
CC(CCc1ccccc1)NCc1ccncc1 (stereo unspecified) | 2 | -13 | 1 | 3 | 4 | nt | nt
CCN(CC)c1ccc(/C=N/NC(=O)C(O)c2ccccc2)cc1 (stereo unspecified) | 2 | -13 | -7 | -69 | -41 | nt | nt
CCOCCCNC(=O)C1CCN(C(=O)N(C)C)CC1 | 20* | 0 | 6 | -2 | 4 | -1 | -5
COc1cc(S(=O)(=O)n2c(C)nc3ccccc32)ccc1F | 20* | -2 | 1 | 3 | 1 | 6 | -5
CCCCOc1ccc(-c2c(C#N)c(N)nc(SCC(N)=O)c2C#N)cc1 | 46* | -4 | 3 | -48 | -49 | 18 | -8
CC(=O)NNc1nc(-c2ccccc2)cs1 | 4 | -29 | -12 | -67 | -56 | nt | nt
COc1ccccc1NC(=O)NNC(=O)c1cc2ccccc2cc1O | 27* | -1 | 0 | -150 | -92 | 20* | 6
Cc1cccc(NC(=S)NCc2ccc3c(c2)cc(C)n3C)c1C | 20* | -4 | -4 | -60 | -40 | 5 | 1
CCOc1ccc(/C=C2\NC(=S)NC2=O)cc1 | 24* | -2 | -6 | -6 | 0 | 23* | -4
Cn1c(Cl)nc2ccccc21 | 6 | 1 | -10 | 3 | 1 | nt | nt
NNC(=S)NCc1ccc2c(c1)OCO2 | 20* | -4 | -10 | -38 | -27 | 10 | -6
CSc1nc(C)cc(Oc2ccc(OCCOc3ccccc3)nn2)n1 | -1 | 8 | -3 | -1 | 2 | nt | nt
C/C(=N\NC(=O)c1nnn(-c2nonc2N)c1CN(C)c1ccccc1)c1ccccc1O | 24* | -71 | -56 | -45 | -26 | 33* | -2 | BODIPY interf DR=>122
Cc1ccc(C(=O)NC(=S)NNC(=O)c2ccccc2)cc1 | 24* | -20 | 0 | -4 | 4 | 40* | -4 | BODIPY interf DR=>122
C[C@H]1CN([C@@H](C)CO)C(=O)c2cc(-c3ccccc3F)cnc2O[C@@H]1CN(C)C(=O)NC1CCCCC1 | -5 | nt | nt | 2 | 1 | nt | nt
C/C(=N\OCC(=O)Nc1nc2ccccc2s1)c1ccccc1 | 19* | 9 | 6 | 3 | 2 | 0 | -2
SMILES | HGIII-sPLA2 inh | proCasp7 act | procasp3 activ | PLCb3 inh | PLC-gamma1 inh | sPLA2 confirm | 535nm interf | others
O=C1c2oc3ccccc3c(=O)c2C(c2cccc(O)c2)N1CCCN1CCOCC1 (stereo unspecified) | -10 | -4 | 5 | -16 | -15 | nt | nt
O=C(O)CC(NC(=O)C1CCCCC1)c1cc([N+](=O)[O-])ccc1Cl (stereo unspecified) | 4 | 0 | 6 | -8 | 2 | nt | nt
O=C(NCc1ccc(Cl)cc1)C1CCC(=O)N(C2CC2)C1 (stereo unspecified) | 3 | -5 | -5 | -4 | 1 | nt | nt
COC(=O)[C@H](Cc1ccccc1)NC(=O)c1ccc2ccccc2n1 | -2 | -4 | 2 | -1 | 1 | nt | nt
COc1ccc(CNC(=S)N/N=C/c2ccncc2)cc1 | 7 | 8 | -6 | 0 | 3 | nt | nt
O=C(NC1CCCCC1)C1CCN(S(=O)(=O)N2CCCCCC2)CC1 | 1 | -1 | 0 | 0 | -2 | nt | nt
Cc1ccc(NC(=O)COC(=O)c2cc(Cl)ccc2[N+](=O)[O-])c(C)c1 | 20* | -2 | -1 | -3 | 0 | 2 | -6
Cc1cccc(NC(=S)NNC(=O)c2ccccc2Br)c1 | 31* | -15 | -2 | 4 | 0 | 26* | 2
O=C(CN1CCOCC1)Nc1ccc2c(c1)OCCO2 | -4 | 4 | 4 | -2 | 0 | nt | nt
CC1=C(C(=O)N(C(C)C)C(C)C)CC(CC(=O)NCCCN(C)C)C(=O)N1CCCN1CCCC1=O (stereo unspecified) | 6 | nt | nt | -2 | -2 | nt | nt
CCN(CC)C(=O)CNC(=S)N(CCCN1CCOCC1)Cc1cccs1 | 20* | 4 | -4 | 0 | 4 | 3 | -11
CN(C)c1cccc(Nc2ccc(-c3ccc(OC(F)(F)F)cc3)cn2)c1 | 7 | nt | nt | -45 | -26 | nt | nt
CCOc1ccc(S(=O)(=O)N2CCC(C(=O)NCC3CCCO3)CC2)cc1C (stereo unspecified) | 1 | 1 | 4 | -1 | 1 | nt | nt
Cc1cc(Br)ccc1NC(=O)CNC(=O)CN(C)Cc1nc2ccccc2c(=O)[nH]1 | 25* | 0 | -3 | 4 | -4 | 16 | -16
CCCCOc1ccccc1C(=O)NNC(=S)NC(=O)c1ccccc1[N+](=O)[O-] | 43* | 5 | 5 | -3 | 6 | 48* | -7 | BODIPY interf DR=>122
COc1cc(O)c2c(=O)c3c(O)ccc(O)c3oc2c1 | 22* | -31 | -19 | 7 | 6 | 7 | -3
COC(=O)[C@]12C[C@H](CC(=O)N3CCSCC3)C(=O)N(Cc3cccc4ccccc34)C1=C[C@H](C1CCCC1)O[C@@H]2C | -5 | nt | nt | 4 | 8 | nt | nt
CN(Cc1ccco1)C(=O)CN1C(=O)NC(c2ccccc2)(c2ccccc2)C1=O | -13 | nt | nt | -8 | 1 | nt | nt

Screens: PubChem, The Scripps Research Institute Molecular Screening Center
